# From ChEMBL document CHEMBL2086296, “Synthesis of novel quinoline-2-one based chalcones of potential anti-tumor activity” (Eur J Med Chem, 2012)
# What was measured:
# [1] = system: MDA-MB-435; assay: Cytotoxicity against human MDA-MB-435 cells after 24 hrs by SRB assay; type: cell-based; details: mda-mb-435, 24 h
# How it was run: (§1)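 NCI 60-cell screen. Cells grown in RPMI 1640 with 5% FBS and 2 mM L-glutamine, seeded at 5,000–40,000 cells/well, preincubated 24 h at 37 °C in 5% CO2. Drug stock in DMSO, diluted in medium with gentamicin; five final concentrations, 100, 10, 1.0, 0.1 and […]. Time-zero plates were TCA-fixed. Protein read by SRB staining; GI50, TGI and LC50 taken relative to time-zero.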
# [2] = system: HOP-62; assay: Cytotoxicity against human HOP62 cells after 24 hrs by SRB assay; type: cell-based; details: hop-62, 24 h; how it was run: as §1
# [3] = system: SW-620; assay: Cytotoxicity against human SW620 cells after 24 hrs by SRB assay; type: functional; details: SW-620, 24 h
# How it was run: (§2)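 NCI 60-cell screen. Cells are grown in RPMI 1640 with 5% FBS and 2 mM L-glutamine and seeded at 5,000–40,000 cells/well according to doubling time. They are preincubated 24 h at 37 °C in 5% CO2, and Tz plates are TCA-fixed at drug addition. Drug stock is in DMSO, diluted in medium with gentamicin, and tested at five concentrations (100, 10, 1.0, 0.1, […]). Protein is read by SRB staining. GI50, TGI and LC50 are derived relative to time-zero and control wells.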
# [4] = system: HT-29; assay: Cytotoxicity against human HT-29 cells after 24 hrs by SRB assay; type: cell-based; details: ht-29, 24 h; how it was run: as §1
# [5] = system: NCI-H522; assay: Cytotoxicity against human NCI-H522 cells after 24 hrs by SRB assay; type: cell-based; details: nci-h522, 24 h; how it was run: as §1
# [6] = system: EKVX; assay: Cytotoxicity against human EKVX cells after 24 hrs by SRB assay; type: cell-based; how it was run: as §1
# [7] = system: SF-268; assay: Cytotoxicity against human SF268 cells after 24 hrs by SRB assay; type: functional; details: SF-268, 24 h
# How it was run: (§3)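 NCI 60-line screen. Cells in RPMI 1640 with 5% FBS and 2 mM L-glutamine, seeded at 5,000–40,000 cells/well by doubling time, then incubated 24 h at 37 °C, 5% CO2 before dosing. Time-zero plates fixed with TCA at drug addition. DMSO stocks diluted in medium with gentamicin to five concentrations, […]. Protein read by SRB staining. GI50, TGI and LC50 derived relative to control and time-zero.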
# [8] = system: RPMI-8226; assay: Cytotoxicity against human RPMI8226 cells after 24 hrs by SRB assay; type: cell-based; details: rpmi-8226, 24 h; how it was run: as §1
# [9] = system: MDA-MB-468; assay: (§4) Cytotoxicity against human MDA-MB-468 cells after 24 hrs by SRB assay; type: cell-based; details: mda-mb-468, 24 h; how it was run: as §1
# [10] = system: U-251; assay: Cytotoxicity against human U251 cells after 24 hrs by SRB assay; type: functional; details: U-251, 24 h; how it was run: as §2
# [11] = system: DU-145; assay: Cytotoxicity against human DU145 cells after 24 hrs by SRB assay; type: functional; details: DU-145, 24 h; how it was run: as §3
# [12] = system: TK-10; assay: Cytotoxicity against human TK10 cells after 24 hrs by SRB assay; type: cell-based; details: tk-10, 24 h
# How it was run: (§5)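 NCI 60-cell-line screen: cells grown in RPMI 1640 with 5% FBS and 2 mM L-glutamine, seeded at 5,000–40,000 cells/well by doubling time, and preincubated 24 h at 37 °C in 5% CO2. Time-zero plates were TCA-fixed. DMSO stocks were diluted in medium with gentamicin to five concentrations (100, 10, 1.0, 0.1, […]). Protein was read by SRB, and GI50, TGI and LC50 were derived against time-zero.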
# [13] = system: SNB-19; assay: (§6) Cytotoxicity against human SNB19 cells after 24 hrs by SRB assay; type: cell-based; details: snb-19, 24 h; how it was run: as §5
# [14] = system: KM12; assay: Cytotoxicity against human KM12 cells after 24 hrs by SRB assay; type: functional; details: KM12, 24 h; how it was run: as §3
# [15] = system: NCI/ADR-RES; assay: (§7) Cytotoxicity against human NCI/ADR-RES cells after 24 hrs by SRB assay; type: functional; how it was run: as §3
# [16] = system: SR; assay: (§8) Cytotoxicity against human SR cells after 24 hrs by SRB assay; type: cell-based; how it was run: as §5
# [17] = system: SNB-19; assay: as §6; type: functional; details: SNB-19, 24 h; how it was run: as §2
# [18] = system: HOP-92; assay: Cytotoxicity against human HOP92 cells after 24 hrs by SRB assay; type: functional; details: HOP-92, 24 h; how it was run: as §3
# [19] = system: OVCAR-5; assay: Cytotoxicity against human OVCAR5 cells after 24 hrs by SRB assay; type: functional; details: OVCAR-5, 24 h; how it was run: as §3
# [20] = system: NCI-H226; assay: Cytotoxicity against human NCI-H226 cells after 24 hrs by SRB assay; type: functional; details: NCI-H226, 24 h; how it was run: as §3
# [21] = system: LOX IMVI; assay: Cytotoxicity against human LOXIMVI cells after 24 hrs by SRB assay; type: cell-based; how it was run: as §1
# [22] = system: BT-549; assay: Cytotoxicity against human BT549 cells after 24 hrs by SRB assay; type: functional; details: BT-549, 24 h; how it was run: as §3
# [23] = system: SR; assay: as §8; type: functional; how it was run: as §2
# [24] = system: HCC 2998; assay: Cytotoxicity against human HCC2998 cells after 24 hrs by SRB assay; type: cell-based; details: hcc 2998, 24 h; how it was run: as §1
# [25] = system: MOLT-4; assay: Cytotoxicity against human MOLT4 cells after 24 hrs by SRB assay; type: functional; details: MOLT-4, 24 h; how it was run: as §3
# [26] = system: HCT-15; assay: Cytotoxicity against human HCT15 cells after 24 hrs by SRB assay; type: cell-based; details: hct-15, 24 h; how it was run: as §1
# [27] = system: SNB-75; assay: Cytotoxicity against human SNB75 cells after 24 hrs by SRB assay; type: functional; details: SNB-75, 24 h; how it was run: as §2
# [28] = system: NCI/ADR-RES; assay: as §7; type: cell-based; how it was run: as §1
# [29] = system: MDA-MB-468; assay: as §4; type: functional; details: MDA-MB-468, 24 h; how it was run: as §3
# [30] = system: RXF 393; assay: (§9) Cytotoxicity against human RXF393 cells after 24 hrs by SRB assay; type: cell-based; details: rxf 393, 24 h; how it was run: as §1
# [31] = system: CCRF-CEM; assay: Cytotoxicity against human CCRF-CEM cells after 24 hrs by SRB assay; type: functional; how it was run: as §3
# [32] = system: RXF 393; assay: as §9; type: functional; details: RXF 393, 24 h; how it was run: as §3
# [33] = system: A549; assay: Cytotoxicity against human A549 cells after 24 hrs by SRB assay; type: cell-based; details: a549, 24 h; how it was run: as §1
# [34] = system: SK-MEL-5; assay: Cytotoxicity against human SK-MEL-5 cells after 24 hrs by SRB assay; type: functional; details: SK-MEL-5, 24 h; how it was run: as §3
# [35] = system: T47D; assay: Cytotoxicity against human T47D cells after 24 hrs by SRB assay; type: cell-based; how it was run: as §5
# [36] = system: NCI-H460; assay: Cytotoxicity against human NCI-H460 cells after 24 hrs by SRB assay; type: functional; details: NCI-H460, 24 h; how it was run: as §3
# [37] = system: ACHN; assay: Cytotoxicity against human ACHN cells after 24 hrs by SRB assay; type: functional; how it was run: as §3
smiles,measurement,setting,value
COc1ccc(C(=O)/C=C/c2cc3ccccc3[nH]c2=O)cc1,LC50,[1],91.6 µM
same,LC50,[2],59 µM
same,GI50,[3],3.41 µM
same,TGI,[3],8.89 µM
same,LC50,[4],> 100 µM
same,LC50,[5],> 100 µM
same,LC50,[6],> 100 µM
same,GI50,[7],2.85 µM
same,TGI,[7],9.77 µM
same,LC50,[8],> 100 µM
same,LC50,[9],39.8 µM
same,GI50,[10],2.7 µM
same,TGI,[10],10.9 µM
same,GI50,[11],3.14 µM
same,TGI,[11],11.2 µM
same,LC50,[12],> 100 µM
same,LC50,[13],75.8 µM
same,GI50,[14],2.85 µM
same,TGI,[14],7.81 µM
same,GI50,[15],2.63 µM
same,TGI,[15],8.44 µM
same,LC50,[16],> 100 µM
same,GI50,[17],4.2 µM
same,TGI,[17],19.1 µM
same,GI50,[18],2.97 µM
same,TGI,[18],8.76 µM
same,GI50,[19],3.6 µM
same,TGI,[19],18.4 µM
same,GI50,[20],5.57 µM
same,TGI,[20],> 100 µM
same,LC50,[21],33.3 µM
same,GI50,[22],2.7 µM
same,TGI,[22],7.9 µM
same,GI50,[23],2.83 µM
same,TGI,[23],> 100 µM
same,LC50,[24],29 µM
same,GI50,[25],3.39 µM
same,TGI,[25],> 100 µM
same,LC50,[26],> 100 µM
same,GI50,[27],2.29 µM
same,TGI,[27],10.1 µM
same,LC50,[28],> 100 µM
same,GI50,[29],2.38 µM
same,TGI,[29],5.98 µM
same,LC50,[30],33.5 µM
same,GI50,[31],4.04 µM
same,TGI,[31],> 100 µM
same,GI50,[32],3.41 µM
same,TGI,[32],8.53 µM
same,LC50,[33],> 100 µM
same,GI50,[34],5.73 µM
same,TGI,[34],18.1 µM
same,LC50,[35],> 100 µM
same,GI50,[36],2.75 µM
same,TGI,[36],8.34 µM
same,GI50,[37],3.93 µM
same,TGI,[37],16.7 µM
O=C(/C=C/c1cc2ccccc2[nH]c1=O)/C=C/c1cc2ccccc2[nH]c1=O,LC50,[2],> 100 µM
same,GI50,[3],1 µM
same,TGI,[3],3.92 µM
same,LC50,[5],> 100 µM
same,LC50,[6],> 100 µM
same,GI50,[7],3.75 µM
same,TGI,[7],> 100 µM
same,LC50,[8],> 100 µM
same,LC50,[9],> 100 µM
same,GI50,[10],0.372 µM
same,TGI,[10],2.1 µM
same,GI50,[11],4.18 µM
same,TGI,[11],> 100 µM
same,LC50,[12],> 100 µM
same,LC50,[13],> 100 µM
same,GI50,[14],0.494 µM
same,TGI,[14],1.83 µM
same,GI50,[15],> 100 µM
same,TGI,[15],> 100 µM
same,LC50,[16],> 100 µM
same,GI50,[17],5.12 µM
same,TGI,[17],> 100 µM
same,GI50,[18],> 100 µM
same,TGI,[18],> 100 µM
same,GI50,[20],2.77 µM
same,TGI,[20],8.01 µM
same,GI50,[22],1.9 µM
same,TGI,[22],6.15 µM
same,GI50,[23],1.14 µM
same,TGI,[23],> 100 µM
same,LC50,[24],5.25 µM
same,GI50,[25],2.27 µM
same,TGI,[25],> 100 µM
same,LC50,[26],> 100 µM
same,LC50,[28],> 100 µM
same,GI50,[29],1.58 µM
same,TGI,[29],4.39 µM
same,LC50,[30],7.73 µM
same,GI50,[31],0.697 µM
same,TGI,[31],> 100 µM
same,GI50,[32],1.79 µM
same,TGI,[32],3.73 µM
same,LC50,[33],> 100 µM
same,GI50,[34],5.63 µM
same,TGI,[34],> 100 µM
same,LC50,[35],> 100 µM
same,GI50,[36],4.63 µM
same,TGI,[36],> 100 µM
same,GI50,[37],2.49 µM
same,TGI,[37],> 100 µM
